RanGTP-Impb inh = inhibitors of RanGTP-importin-beta interaction, primary screen, biochemical, FRET, CFP-Ran, YFP-importin-beta, homogeneous; inhibition, % (test concentration not listed); cell-free CFP-Ran/YFP-importin-beta FRET ratio; actives 1.1% (n = 300,000); AID 2216;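 active = more than half of the replicate wells show a fall in the fluorescence ratio signal beyond about 16%, limit read from the data, passing the limit was not always enough; inconclusive = exactly half of the replicate wells pass the set limit; inactive = fewer than half of replicates pass the limit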
PKD1 kinase inh = inhibitors of human PKD1 kinase; inhibition, % (test concentration not listed); AID 797; actives 0.056% (n = 200,000); PKD1 kinase fluorescence polarization assay
Runt-SMMHC FRET = blocks binding of human RUNX1 Runt domain to CBFb-SMMHC | Q01196+Q13951 | Cerulean-Runt/Venus-CBFb-SMMHC FRET ratio 530/480, 1 h | inhibition, % at 20 µM | actives 0.74% (n = 220,000) | AID 1434;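 active = mean inhibition across duplicate retests at 20 µM reaching about 50%, limit read from the data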;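 note: inhibitors lower the FRET ratio by blocking Runt binding to CBFb-SMMHC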
Target sequence (Q01196 whole entry, looked up, the tested form may be a part): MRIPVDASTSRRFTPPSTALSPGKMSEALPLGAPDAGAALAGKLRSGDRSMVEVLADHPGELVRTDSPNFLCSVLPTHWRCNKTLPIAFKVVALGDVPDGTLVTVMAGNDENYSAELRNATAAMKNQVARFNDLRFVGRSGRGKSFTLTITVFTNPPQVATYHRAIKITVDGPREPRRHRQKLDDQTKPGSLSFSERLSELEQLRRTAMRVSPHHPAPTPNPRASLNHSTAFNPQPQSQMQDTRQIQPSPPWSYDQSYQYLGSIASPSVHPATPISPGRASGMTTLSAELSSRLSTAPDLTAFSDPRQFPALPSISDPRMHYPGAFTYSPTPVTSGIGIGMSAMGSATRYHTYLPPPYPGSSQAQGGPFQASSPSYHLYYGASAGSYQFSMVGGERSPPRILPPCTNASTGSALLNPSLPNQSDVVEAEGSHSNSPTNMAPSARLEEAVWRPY
Target sequence (Q13951 whole entry, looked up, the tested form may be a part): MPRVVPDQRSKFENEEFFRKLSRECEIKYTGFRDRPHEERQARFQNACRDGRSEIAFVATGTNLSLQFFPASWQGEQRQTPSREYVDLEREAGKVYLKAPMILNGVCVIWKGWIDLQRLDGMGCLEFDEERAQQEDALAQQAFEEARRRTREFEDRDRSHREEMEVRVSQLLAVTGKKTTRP
MEX-5 binding = C. elegans MEX-5 TCR-2 RNA binding activity; Q9XUB2; MEX-5/FITC-TCR2 RNA binding, fluorescence polarization; active compounds read low; activity score (negative = inhibition of binding), % at 10 µM; actives 0.38% (n = 300,000); AID 1832;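 active = inhibition past about -25% in most replicates, and total fluorescence under double the plate's negative control median, limit read from the data; inconclusive = replicates evenly split on the limit, or fluorescence at least double controls; inactive = too little inhibition in most replicates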
Runt-CBFb FRET = blocks binding of human RUNX1 Runt domain to CBFb; Q01196+Q13951; Cerulean-Runt/Venus-CBFb FRET ratio 530/480, 1 h; inhibition, % at 20 µM; actives 0.46% (n = 220,000); AID 1496;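 active = inhibition over about 50% at 20 µM in the single-dose screen, limit read from the data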
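System: Cerulean-labeled Runt domain protein | Quantity: 100 nM of each labeled protein | Schedule: 1 h compound exposure, room temperature | Detection: Fluorescence energy transfer, 422 nm excitation, 530/480 nm emission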
EBV gp42 inh = blocks Epstein-Barr virus glycoprotein 42 binding; inhibition, % (tested at 21.74 µM); Fluorescence polarization binding assay, mP read-out; Q1HVG2; actives 0.42% (n = 220,000); AID 1085
A number is an active result; . = inactive; ? = inconclusive; / = no result given. Hits are enriched below; roughly 2% of the tested compounds scored in any of these assays. Cut-off read from the data, not from the text of the source, unless noted: active = inhibition above about 50%; inactive = the rest.

SMILES	RanGTP-Impb inh	PKD1 kinase inh	Runt-SMMHC FRET	MEX-5 binding	Runt-CBFb FRET	EBV gp42 inh
CN1CCc2c(sc(NC(=O)Cc3ccccc3)c2C(N)=O)C1	134	/	/	.	/	/
CCNc1ccc2noc3c2c1C(=O)c1ccccc1-3	.	.	.	?	.	56.2
Cc1cc(C)c(NC(=O)NC(=O)C(Cl)(Cl)Cl)c(C)c1	.	.	.	.	.	.
CCc1ccc(Nc2nc(N)nc(CSc3nc4ccccc4s3)n2)cc1	.	.	.	/	.	.
CN(C)S(=O)(=O)c1cccc(NC(=O)c2cc(=O)[nH]c(=O)[nH]2)c1	.	/	/	.	/	/
Cn1c(SCC(=O)Nc2cccc(S(=O)(=O)NC3=NCCCCC3)c2)nnc1-c1ccccc1	.	.	.	.	.	.
C[C@H](NC(=O)[C@H]1N2C(=O)c3ccccc3C2SC1(C)C)C(=O)N1CCC[C@H]1C(=O)O (stereo partly drawn)	.	/	/	.	/	/
C=CCn1ccc(=NC=C(C#N)C#N)c2ccccc21	.	/	.	-75	.	.
COc1ccc(OC)c(CNC(=O)CCn2nc(C)c3c(C)n(-c4ccccc4)nc3c2=O)c1	.	/	/	.	/	/
O=S(=O)(c1cccs1)N1CCC(CO)(Cc2ccc(Cl)cc2)CC1	.	.	.	.	.	.
COc1ccc(C(=O)/C=C\c2ccc(NC(=O)c3cccs3)cc2)cc1	23	.	.	.	.	.
COc1ccc(/C=C2\N=C(c3c(-c4ccccc4)noc3C)OC2=O)cc1OC	.	.	.	.	.	57
C=CCN1C(=O)/C(=C2/Sc3ccc(OC)cc3N2CC)SC1=S	?	/	/	-39.8	/	/
Cc1cccc(C(=O)Oc2ccc3ccc(O)cc3c2)c1	?	/	/	.	/	/
O=C(CN1CCOCC1)Nc1ncc(Cc2cccc(Cl)c2Cl)s1	/	.	.	.	.	.
O=C(Nc1c2ccccc2nc2ccccc12)C(Cl)(Cl)Cl	135	.	.	.	.	.
CCN1CCc2c(sc(NC(=O)COc3ccccc3)c2C(=O)OC)C1	87	/	/	.	/	/
Nc1cc(C(=O)OCC(=O)NCCCc2ccccc2)ccc1Cl	.	/	/	.	/	/
COC(=O)C1=CN(Cc2cccs2)C=C(C(=O)OC)C1c1cccc(OC)c1OC	71	.	.	.	93	.
CCOc1cccc(C2C(C#N)=C(N)Oc3cc(C)n(Cc4ccccn4)c(=O)c32)c1OCC (stereo not drawn)	.	.	.	.	.	.
O=C(Nc1cccc(O)c1)N1CCOCC1	.	.	.	.	.	.
CC(=O)c1cc(C(=O)N2CCCC(CCC(=O)N(C)CCc3ccccn3)C2)cs1 (stereo not drawn)	.	.	.	.	.	.
O=C(Nc1ccc(Cl)cc1)Nc1nnc(-c2ccncc2)s1	.	.	.	.	.	77
COc1ccc(NC(=O)/C=C/c2cccc(Br)c2)cn1	.	/	/	-33	/	/
Cc1cc(C)cc(NC(=O)C(OC(=O)c2ccc(NC(=O)CC#N)cc2)c2ccccc2)c1 (stereo not drawn)	.	/	/	.	/	/
SMILES	RanGTP-Impb inh	PKD1 kinase inh	Runt-SMMHC FRET	MEX-5 binding	Runt-CBFb FRET	EBV gp42 inh
COc1cc(C(=O)NCCNC(=O)c2ccc(C)nc2)cc(OC)c1OC	.	/	/	.	/	/
NC(=O)c1cc2ccc(O)cc2oc1=NCc1ccccc1	181	.	83	?	.	108
CC(=O)Nc1ccc2nc3c(=O)n(C)c(=O)n(C)c3nc2c1	.	/	.	.	.	102
COc1ccccc1-n1c(N)c(C(=O)NCC2CCCO2)c2nc3ccccc3nc21 (stereo not drawn)	57	.	.	.	.	.
O=C(Cn1cc2c(n1)CCCC2)NCc1ccccn1	.	.	.	.	.	53
COc1cc(OC)cc(C(=O)Oc2c(CN3CCOCC3)cc(Cl)c3cccnc23)c1	?	/	.	.	.	.
COc1cccc(N2CCN(c3ccc4nnc(CCC(=O)Nc5ccccn5)n4n3)CC2)c1	.	/	/	.	/	/
CCc1noc(C)c1C(=O)N1CCN(S(=O)(=O)c2ccc(Br)cc2Cl)CC1	.	/	/	.	/	/
COC(=O)c1cc2c(C)cc3ccc(C)cn3c-2c1C(=O)OC	?	.	.	.	.	87.9
C/C(=N\N=C(N)N)c1ccc(Cl)c(Cl)c1	.	.	.	.	.	.
